Only a selection was taken, and hits are over-represented in it overall.
p-CIP stab down = p/CIP protein destabilization; Q05BA5; F442A p/CIP-EGFP cells, EGFP fluorescence, 16 h; decrease of EGFP signal, % at 10 µM; 290,000 tested, 0.01% active;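 active means EGFP signal decrease of at least 30% at 10 µM or well 3 SD below plate mean, unless failing retest; inactive means the rest, including hits failing retest or dose response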
MDM2 E3 inh = Mdm2 E3 ligase (human) inhibition. Q00987. signal enhancement, % at 5 µM. 210,000 tested, 0.11% active. cell-based MDM2 ubiquitination luciferase reporter, 2 h; 0 = plate control, 100 = twice control, blank-subtracted. AID 1230;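 active means signal enhancement of 30% or more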;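 further: luminescence tracks abundance of the self-degrading MDM2-luciferase fusion protein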
Target sequence (Q00987 whole entry, looked up, the tested form may be a part): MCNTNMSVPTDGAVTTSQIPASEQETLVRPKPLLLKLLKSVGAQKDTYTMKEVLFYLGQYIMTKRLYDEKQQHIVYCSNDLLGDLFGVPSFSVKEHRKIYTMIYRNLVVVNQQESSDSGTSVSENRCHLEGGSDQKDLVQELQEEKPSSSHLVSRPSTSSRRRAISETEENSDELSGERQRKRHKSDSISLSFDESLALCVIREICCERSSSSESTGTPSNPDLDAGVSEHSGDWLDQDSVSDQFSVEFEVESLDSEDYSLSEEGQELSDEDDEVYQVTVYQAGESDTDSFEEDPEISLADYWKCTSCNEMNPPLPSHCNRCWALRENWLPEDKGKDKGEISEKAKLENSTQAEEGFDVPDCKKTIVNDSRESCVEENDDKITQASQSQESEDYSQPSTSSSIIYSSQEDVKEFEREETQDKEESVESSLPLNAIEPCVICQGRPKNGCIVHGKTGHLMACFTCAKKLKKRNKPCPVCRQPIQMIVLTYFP
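Material: stable MDM2–luciferase fusion reporter cells / Quantity: 2000 cells/well / Dosing: single 5 µM compound dose, 0.2% final DMSO / Buffer or medium: DMEM / Schedule: 4 h cell settling then 2 h compound exposure, 37 °C / Detection: luminescence with SteadyLite reagent, 15 min at room temperature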
Hep lipid drop = modulators of hepatic lipid droplet formation. AML12 mouse hepatocytes, oleate lipid droplets, BODIPY imaging. inhibition, % at 6.5 µM. 240,000 tested, 0.4% active;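 active means lipid droplet intensity inhibited by at least 50%, with more than 500 cells counted; inconclusive means wells with under 300 cells, treated as cytotoxic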
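material = mouse AML12 hepatocyte cell line, fixed after treatment | also added = 100 µM oleic acid challenge | doses = compound at 6.5 µM only | schedule = overnight exposure | technique = Image-based BODIPY and DAPI two-channel analysis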
Hep lipid conf = confirmation of inhibitors of hepatic lipid droplet formation; AML12 mouse hepatocytes, BODIPY lipid droplet imaging; droplets induced with 100 µM oleic acid; inhibition, % at 5.2 µM; 870 tested, 65% active; AID 463183; shares compounds with Hep lipid drop;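 active means inhibition of lipid droplet metric at least 50%, with more than 300 cells in each of four replicates; inconclusive means wells under 300 cells, flagged as toxic or low count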;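 further: plate controls were DMSO with oleic acid for no effect and 5 µM Triacsin-C for full effect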
AML12 tox img = counter-screen for cytotoxicity in AML12 mouse hepatocytes; z-score at 5 µM; shares compounds with Hep lipid drop; AID 463200; 870 tested, 3% active; DAPI nuclear morphology cytotoxicity imaging; active compounds read high; cells fed 100 µM oleate overnight; in the data active means z-score above about 6.3;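 further: compound exposure lasted overnight at 37 °C before fixation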
AML12 tox ATP = AML12 hepatocyte cytotoxicity, confirmed. shares compounds with Hep lipid drop. AML12 mouse hepatocyte viability, ATP luminescence; cells loaded with 100 µM oleic acid. cytotoxicity, % at 50 µM. 530 tested, under 10 active;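 active means cytotoxicity above 50% in each of four replicates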;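 further: compound exposure lasted overnight at 37 °C before the ATP read; 0% = DMSO-treated cells and 100% = wells with no cells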
Active calls of the source: *.

`CCOC(=O)c1sc2ncc([N+](=O)[O-])cc2c1N` gave p-CIP stab down -13, MDM2 E3 inh -15 and Hep lipid drop -3.
For COCCn1c(=NC(=O)c2ccc(S(=O)(=O)N3CCCc4ccccc43)cc2)sc2cc(S(C)(=O)=O)ccc21 the results were p-CIP stab down -2, MDM2 E3 inh 42* and Hep lipid drop -22.
Screening O=C(NCCc1c[nH]c2ccccc12)C(=O)NCC1OCCN1S(=O)(=O)c1ccccc1 (centres undefined) returned p-CIP stab down -7, MDM2 E3 inh -21 and Hep lipid drop -18.
`CCOC(=O)C(NC(=O)c1ccccc1)(OCc1ccccc1)C(F)(F)F` (centres undefined) gave p-CIP stab down -6, MDM2 E3 inh -14, Hep lipid drop 54*, Hep lipid conf 66*, AML12 tox img -0.86 and AML12 tox ATP 15.
For C[C@@H](C(=O)Nc1cccc(S(=O)(=O)N2CCOCC2)c1)N1C(=O)C2CC=CCC2C1=O (some centres undefined) the results were p-CIP stab down 0, MDM2 E3 inh -7 and Hep lipid drop 13.
`O=C(NCc1cccs1)C1CCC(CNS(=O)(=O)c2cccs2)CC1` (centres undefined) gave p-CIP stab down -6, MDM2 E3 inh -15, Hep lipid drop 52*, Hep lipid conf 47 and AML12 tox img -0.91.
Screening CCOc1cc(/C=N\Nc2nc(Nc3ccccc3)nc(N3CCOCC3)n2)ccc1OC(=O)c1ccco1 returned p-CIP stab down -6, MDM2 E3 inh -12, Hep lipid drop 132*, Hep lipid conf 109* and AML12 tox img 20*.
Screening Cc1cc(C(c2ccc(O)cc2)c2cc(C)c(O)cc2C)c(C)cc1O returned p-CIP stab down -4, Hep lipid drop 56*, Hep lipid conf 21 and AML12 tox img -0.96.
Screening CC(C)N(C(=O)COC(=O)c1ccc([N+](=O)[O-])cc1)c1ccccc1 returned p-CIP stab down -3, MDM2 E3 inh -8 and Hep lipid drop -7.
O=C1NCCN/C1=C\C(=O)c1ccc(Cl)cc1 was read as p-CIP stab down -12, MDM2 E3 inh -16 and Hep lipid drop -6.
`COc1ccc(Br)cc1/C=C/C(=O)Nc1ccc(C)cc1` gave p-CIP stab down -2, MDM2 E3 inh -9 and Hep lipid drop -2.
For CCCCS(=O)(=O)/C=C\C1C2C=CC(C2)C1S(=O)(=O)CCCC (centres undefined) the results were p-CIP stab down 0 and MDM2 E3 inh -11.
For CC1(CCC(=O)N2CCCC(N3CCN(c4ccc(F)cc4)CC3)C2)CC1 (centres undefined) the results were p-CIP stab down -18 and Hep lipid drop -4.
`COc1ccccc1N1CCN(C(=O)CSc2nc3ccccc3nc2N2CCC(C)CC2)CC1` gave p-CIP stab down -12, Hep lipid drop 52*, Hep lipid conf 26 and AML12 tox img 0.4.
For O=C(c1ccccn1)N1CC=C(c2ccccc2)CC1 the results were p-CIP stab down -9, MDM2 E3 inh -7 and Hep lipid drop 13.
Screening Cc1ccc(C(=O)Nn2cnc3ccccc3c2=O)cc1C returned p-CIP stab down -2 and Hep lipid drop 13.
For O=C(COC(=O)c1cccnc1Cl)NCc1ccco1 the results were p-CIP stab down -25, MDM2 E3 inh -5 and Hep lipid drop 1.
For CC(C)(C)NC(=O)C(c1cccnc1)N(C(=O)c1ccc(Cl)nc1)C1CCCC1 (centres undefined) the results were p-CIP stab down -1, MDM2 E3 inh -5 and Hep lipid drop -12.
Screening O=C(/C=C/c1cccnc1)c1cc(F)ccc1O returned p-CIP stab down 5, MDM2 E3 inh -4 and Hep lipid drop -22.
CCOc1ccccc1Nc1nnc(SCC(=O)NC(=O)c2cccn2C)s1 was read as p-CIP stab down 0, MDM2 E3 inh -5 and Hep lipid drop -1.
